Results: ChEMBL document CHEMBL3867488 (ACS Med Chem Lett, 2016)

Key:
[1] = molecular target: T1, Oxysterols receptor LXR-beta (Homo sapiens) (UniProt P55055); assay: Agonist activity at human LXR-beta expressed in African green monkey CV1 cells measured after 18 to 20 hrs by luciferase reporter gene assay relative to pan agonist 1-(2,4-difluorobenzyl)-2-oxo-6-(4-phenoxyphenyl)-4-(trifluoromethyl)-1,2-dihydropyridine-3-carbonitrile; assay type: cell-based; settings: CV-1
T1 sequence (whole entry): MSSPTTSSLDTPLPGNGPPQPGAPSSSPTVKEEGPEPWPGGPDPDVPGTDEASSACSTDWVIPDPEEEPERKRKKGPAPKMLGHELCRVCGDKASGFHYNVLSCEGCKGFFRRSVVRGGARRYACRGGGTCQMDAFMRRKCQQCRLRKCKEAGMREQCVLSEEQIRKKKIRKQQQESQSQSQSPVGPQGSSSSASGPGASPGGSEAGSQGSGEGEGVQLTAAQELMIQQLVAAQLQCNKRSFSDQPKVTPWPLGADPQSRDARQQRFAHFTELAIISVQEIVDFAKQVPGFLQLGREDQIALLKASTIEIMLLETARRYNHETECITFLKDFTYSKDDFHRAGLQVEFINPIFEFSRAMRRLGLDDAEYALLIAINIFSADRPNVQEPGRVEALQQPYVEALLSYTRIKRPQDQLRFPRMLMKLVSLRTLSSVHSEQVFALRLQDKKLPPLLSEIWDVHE

[2] = molecular target: T2, Oxysterols receptor LXR-beta (Homo sapiens, UniProt P55055); assay: Agonist activity at human LXR-beta expressed in African green monkey CV1 cells measured after 18 to 20 hrs by luciferase reporter gene assay; assay type: cell-based, CV-1
T2 sequence (P55055 whole entry): T1 sequence (whole entry)

[3] = molecular target: Retinoic acid receptor RXR-alpha/oxysterols receptor LXR-beta (Homo sapiens, UniProt P55055); assay: Displacement of [3H]-24,25-epoxycholesterol from human LXRbeta/RXRalpha expressed in baculovirus infected Sf9 cells by scintillation proximity analysis
Chain of Retinoic acid receptor RXR-alpha/oxysterols receptor LXR-beta (P19793 whole entry, one chain of several): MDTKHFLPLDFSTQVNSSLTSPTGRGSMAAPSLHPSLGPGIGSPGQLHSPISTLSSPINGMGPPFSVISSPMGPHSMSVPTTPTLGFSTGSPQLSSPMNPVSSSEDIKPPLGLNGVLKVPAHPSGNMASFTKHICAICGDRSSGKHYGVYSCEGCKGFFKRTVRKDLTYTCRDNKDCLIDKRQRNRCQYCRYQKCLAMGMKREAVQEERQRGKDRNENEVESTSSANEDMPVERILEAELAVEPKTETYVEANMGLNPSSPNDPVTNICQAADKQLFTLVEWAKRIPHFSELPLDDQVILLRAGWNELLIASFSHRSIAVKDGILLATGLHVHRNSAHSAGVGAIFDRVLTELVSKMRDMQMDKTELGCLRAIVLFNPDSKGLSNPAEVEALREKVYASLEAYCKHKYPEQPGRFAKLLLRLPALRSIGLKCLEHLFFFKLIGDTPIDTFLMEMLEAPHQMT
Method in brief: (§1)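 Binding affinity measured using full-length LXRα–RXRα and LXRβ–RXRα heterodimers.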

[4] = molecular target: Retinoic acid receptor RXR-alpha/oxysterols receptor LXR-alpha (Homo sapiens, UniProt Q13133); assay: Displacement of [3H]-24,25-epoxycholesterol from human LXRalpha/RXRalpha expressed in baculovirus infected Sf9 cells by scintillation proximity analysis; method in brief: as §1
Chain of Retinoic acid receptor RXR-alpha/oxysterols receptor LXR-alpha (P19793 whole entry, one chain of several): as above

[5] = molecular target: T3, Oxysterols receptor LXR-alpha (Homo sapiens, UniProt Q13133); assay: Agonist activity at human LXR-alpha expressed in African green monkey CV1 cells measured after 18 to 20 hrs by luciferase reporter gene assay relative to pan agonist 1-(2,4-difluorobenzyl)-2-oxo-6-(4-phenoxyphenyl)-4-(trifluoromethyl)-1,2-dihydropyridine-3-carbonitrile; assay type: cell-based; settings: CV-1, human; read-out: Efficacy
T3 sequence (Q13133 whole entry): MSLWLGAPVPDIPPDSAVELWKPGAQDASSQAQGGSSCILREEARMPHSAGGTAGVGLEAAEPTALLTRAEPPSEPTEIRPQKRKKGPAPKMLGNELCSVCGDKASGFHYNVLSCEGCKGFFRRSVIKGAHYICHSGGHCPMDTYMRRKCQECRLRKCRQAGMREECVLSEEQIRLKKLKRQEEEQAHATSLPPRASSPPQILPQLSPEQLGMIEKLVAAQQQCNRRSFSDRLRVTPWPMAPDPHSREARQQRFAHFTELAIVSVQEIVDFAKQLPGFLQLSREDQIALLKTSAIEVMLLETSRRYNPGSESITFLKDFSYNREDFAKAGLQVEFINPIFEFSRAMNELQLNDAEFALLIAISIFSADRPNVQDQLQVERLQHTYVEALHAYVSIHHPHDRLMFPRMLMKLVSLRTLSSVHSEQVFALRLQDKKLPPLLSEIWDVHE

[6] = molecular target: T2, Oxysterols receptor LXR-beta; assay: Agonist activity at LXR-beta in human HeLa cells assessed as induction of ABCA1 by beta-galactosidase/luciferase reporter gene assay; assay type: cell-based
Method in brief: (§2)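 HeLa cells carrying endogenous LXRα and LXRβ receptors, transfected with an ABCA1 LXREx3 reporter construct; agonist-driven reporter induction measured.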

[7] = molecular target: T3, Oxysterols receptor LXR-alpha; assay: Agonist activity at human LXR-alpha expressed in African green monkey CV1 cells measured after 18 to 20 hrs by luciferase reporter gene assay; assay type: cell-based, CV-1
[8] = molecular target: T1, Oxysterols receptor LXR-beta (Homo sapiens); assay: Agonist activity at LXR-beta in human HeLa cells assessed as induction of ABCA1 by beta-galactosidase/luciferase reporter gene assay relative to control; assay type: cell-based; method in brief: as §2
[9] = molecular target: T2, Oxysterols receptor LXR-beta; assay: Agonist activity at LXR-beta in human whole blood assessed as ABCA1 gene induction by measuring ABCA1 mRNA level after 4 hrs by SYBR-Green dye-based Q-PCR analysis; assay type: tissue-based
[10] = molecular target: T1, Oxysterols receptor LXR-beta (Homo sapiens); assay: (§3) Agonist activity at LXR-beta in human whole blood assessed as ABCA1 gene induction by measuring ABCA1 mRNA level after 4 hrs by SYBR-Green dye-based Q-PCR analysis relative to pan agonist 2-(4-(5-(5-cyano-1-(2,4-difluorobenzyl)-6-oxo-4-(trifluoromethyl)-1,6-dihydropyridin-2-yl)thiophen-2-yl)-3-methylphenyl)acetic acid; assay type: tissue-based
[11] = Clearance in cynomolgus monkey at 0.2 mg/kg, iv administered as cassette dose by LC/MS/MS analysis; assay type: ADME, organism-based, Macaca fascicularis; settings: in vivo
[12] = Half life in cynomolgus monkey at 0.2 mg/kg, iv administered as cassette dose by LC/MS/MS analysis; assay type: ADME, organism-based, Macaca fascicularis; settings: in vivo
[13] = molecular target: Alpha-1-acid glycoprotein 1 (Homo sapiens, UniProt P02763); assay: Binding affinity to human alpha-1-AGP at 1 uM measured after 4 hrs by equilibrium dialysis method relative to control; assay type: ADME; settings: for PB: isolated protein, 4 h, 1 µM; for fraction unbound at 4 h, 1 µM: human alpha-1-acid glycoprotein, read-out: PB
Chain of Alpha-1-acid glycoprotein 1 (P02763 whole entry): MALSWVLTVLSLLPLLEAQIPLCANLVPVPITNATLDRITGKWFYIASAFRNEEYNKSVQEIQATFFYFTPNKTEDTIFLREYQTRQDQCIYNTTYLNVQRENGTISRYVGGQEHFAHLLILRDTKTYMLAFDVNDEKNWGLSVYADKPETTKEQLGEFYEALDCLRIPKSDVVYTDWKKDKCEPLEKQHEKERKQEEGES

Albumin = Albumin (Homo sapiens, UniProt P02768); assay: Binding affinity to human serum albumin at 1 uM measured after 4 hrs by equilibrium dialysis method relative to control; assay type: ADME; settings: for PB: isolated protein, 4 h, 1 µM
Chain of Albumin (P02768 whole entry, the tested form may be a part): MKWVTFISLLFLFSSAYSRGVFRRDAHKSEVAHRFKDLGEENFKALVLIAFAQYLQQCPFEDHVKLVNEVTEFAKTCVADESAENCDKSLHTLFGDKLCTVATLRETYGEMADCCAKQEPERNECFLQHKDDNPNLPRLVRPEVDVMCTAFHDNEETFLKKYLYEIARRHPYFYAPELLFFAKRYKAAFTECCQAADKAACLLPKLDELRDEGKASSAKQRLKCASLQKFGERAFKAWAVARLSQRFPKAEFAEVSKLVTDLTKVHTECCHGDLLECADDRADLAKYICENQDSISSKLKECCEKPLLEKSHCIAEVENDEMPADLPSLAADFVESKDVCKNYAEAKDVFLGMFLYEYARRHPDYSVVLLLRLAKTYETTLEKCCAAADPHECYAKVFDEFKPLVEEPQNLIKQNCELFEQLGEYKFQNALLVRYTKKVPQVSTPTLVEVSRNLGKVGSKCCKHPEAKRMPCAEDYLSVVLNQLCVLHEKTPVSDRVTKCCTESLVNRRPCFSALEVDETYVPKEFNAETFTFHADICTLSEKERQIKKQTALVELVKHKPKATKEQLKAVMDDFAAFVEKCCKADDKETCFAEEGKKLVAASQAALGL

[14] = Half life in cynomolgus monkey at 1 mg/kg, iv administered as 10 mins infusion by LC/MS/MS analysis; assay type: ADME, organism-based, Macaca fascicularis; settings: in vivo
[15] = Half life in human plasma; assay type: ADME, cell-free
Method in brief: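 Human plasma half-life was obtained from a clinical single ascending dose PK study.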

[16] = molecular target: T4, Alpha-1-acid glycoprotein (Rattus norvegicus, UniProt P02764); assay: Binding affinity to rat alpha-1-AGP at 1 uM measured after 4 hrs by equilibrium dialysis method relative to control; assay type: ADME; settings: rat alpha-1-acid glycoprotein, read-out: PB (converted)
T4 sequence (P02764 whole entry): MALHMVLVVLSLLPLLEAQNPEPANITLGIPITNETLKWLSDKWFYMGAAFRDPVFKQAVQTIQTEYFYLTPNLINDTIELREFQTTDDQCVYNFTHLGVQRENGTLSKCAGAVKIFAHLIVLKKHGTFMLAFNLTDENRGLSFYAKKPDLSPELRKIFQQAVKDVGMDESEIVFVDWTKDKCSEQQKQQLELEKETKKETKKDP

[17] = Binding affinity to dog alpha-1-AGP at 1 uM measured after 4 hrs by equilibrium dialysis method relative to control; assay type: ADME, Canis lupus familiaris; settings: dog alpha-1-acid glycoprotein, read-out: PB (converted)
[18] = molecular target: T2, Oxysterols receptor LXR-beta; assay: Agonist activity at LXR-beta in human whole blood assessed as ABCG1 gene induction by measuring ABCA1 mRNA level after 4 hrs by SYBR-Green dye-based Q-PCR analysis; assay type: tissue-based
[19] = molecular target: T1, Oxysterols receptor LXR-beta (Homo sapiens); assay: as §3, with “as ABCG1” for “as ABCA1”; assay type: tissue-based
[20] = Half life in cynomolgus monkey at 0.25 mg/kg, iv administered as 10 mins infusion by LC/MS/MS analysis; assay type: ADME, organism-based, Macaca fascicularis; settings: in vivo
Method in brief: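 Cynomolgus monkey intravenous PK, with n = 2 animals at the 0.25 mg/kg dose. Plasma clearance (mL/min/kg) and terminal t1/2 (h) derived from the plasma concentration–time profile.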

Row | Structure (SMILES) | Efficacy [1] [%] | EC50 [2] [nM] | Ki [3] [nM] | Ki [4] [nM] | Emax [5] [%] | EC50 [6] [nM] | EC50 [7] [nM] | Efficacy [8] [%] | EC50 [9] [nM] | Efficacy [10] [%] | further results
1 | CC(C)(O)c1cn(-c2ccc(-c3cc(F)c(CO)c(S(C)(=O)=O)c3)cc2Cl)c(C(C)(C)c2c(Cl)cccc2Cl)n1 | 51 | 27 | 48 | 50 | 6 | 2 | 8 | 12 | 5 | 16 | –
2 | CC(O)c1ccc(-c2ccc(-n3cc(C(C)(C)O)nc3C(C)(C)c3ccccc3Cl)cc2)cc1S(C)(=O)=O (configuration not stated) | 93 | 220 | 40 | 180 | 47 | 21 | 120 | 68 | 870 | 47 | clearance [11]: 5.6 mL/min/kg; half-life [12]: 5.5 h
3 | CC(c1c(Cl)cccc1Cl)c1nc(C(C)(C)O)cn1-c1ccc(-c2cc(F)c(CO)c(S(C)(=O)=O)c2)cc1F (configuration not stated) | 67 | 25 | 13 | 17 | 18 | 2 | 12 | 9 | 23 | 17 | –
4 | CC(C)(O)c1cn(-c2ccc(-c3cccc(S(C)(=O)=O)c3)cc2)c(C(C)(C)c2ccccc2Cl)n1 [BMS-779788] | – | – | – | – | 38 | 33 | 220 | 50 | 1200 | 55 | t1/2 [14]: 7.4 h; clearance [11]: 2.9 mL/min/kg; half-life [12]: 8.9 h; half-life [15]: 100 to 200 h; fraction unbound at 4 h, 1 µM [13]: 0.001; fraction unbound at 4 h, 1 µM (Albumin; human serum albumin, read-out: PB): 0.028 to 0.03; fraction unbound at 4 h, 1 µM [16]: 0.08; fraction unbound at 4 h, 1 µM [17]: 0.02; EC50 [18]: 1100 nM; Efficacy [19]: 60%
5 | CC(C)(O)c1cn(-c2ccc(-c3ccc(CO)c(S(C)(=O)=O)c3)cc2)c(Cc2ccccc2Cl)n1 | 50 | 60 | 5 | 31 | 39 | 9 | 100 | 54 | 300 | 72 | t1/2 [20]: 0.8 h
6 | CC(C)(O)c1cn(-c2ccc(-c3cc(F)c(CO)c(S(C)(=O)=O)c3)cc2)c(Cc2c(Cl)cccc2Cl)n1 | 54 | 140 | 11 | 75 | 17 | 5 | 69 | 43 | 42 | 51 | –
7 | CC(C)(O)c1cn(-c2ccc(-c3cccc(S(C)(=O)=O)c3)cc2)c(C(C)(C)c2c(Cl)cccc2Cl)n1 | 41 | 170 | 11 | 16 | 20 | 18 | 99 | 42 | 380 | 32 | fraction unbound at 4 h, 1 µM [13]: 0.004 to 0.01; PB (Albumin): 97.9%
8 | CC(C)(O)c1cn(-c2ccc(-c3cc(F)c(CO)c(S(C)(=O)=O)c3)cc2F)c(C(C)(C)c2c(F)cccc2Cl)n1 | 86 | 20 | 14 | 70 | 15 | 1 | 11 | 30 | 41 | 33 | –

Further lines, with some results ahead:

Row | Efficacy [1] [%] | EC50 [2] [nM] | Ki [3] [nM] | Ki [4] [nM] | Emax [5] [%] | EC50 [6] [nM] | EC50 [7] [nM] | Efficacy [8] [%] | EC50 [9] [nM] | Efficacy [10] [%] | Structure (SMILES) | further results
9 | 83 | 72 | 10 | 53 | 29 | 8 | 76 | 43 | 57 | 47 | CC(C)(O)c1cn(-c2ccc(-c3cc(F)c(CO)c(S(C)(=O)=O)c3)cc2)c(C(C)(C)c2ccccc2Cl)n1 | clearance [11]: 8.4 mL/min/kg; half-life [12]: 5.6 h; PB [13]: 86.6%; PB (Albumin): 95.5%
10 | 72 | 42 | 6 | 38 | 25 | 3 | 30 | 23 | 15 | 43 | CC(C)(O)c1cn(-c2ccc(-c3cc(F)c(CO)c(S(C)(=O)=O)c3)cc2)c(C(C)(C)c2c(Cl)cccc2Cl)n1 | –
11 | 79 | 50 | 18 | 9 | 25 | 2 | 57 | 29 | 46 | 35 | CC(C)(O)c1cn(-c2ccc(-c3cc(F)c(CO)c(S(C)(=O)=O)c3)cc2F)c(C(C)(C)c2ccccc2Cl)n1 | –
12 | 68 | 160 | 14 | 81 | 13 | 12 | 130 | 15 | 43 | 28 | CC(C)(O)c1cn(-c2ccc(-c3cc(F)c(CO)c(S(C)(=O)=O)c3)cc2)c(C(C)(C)c2ccccc2F)n1 | –
13 | 74 | 170 | 13 | 74 | 46 | 12 | 110 | 56 | 300 | 46 | CC(C)(O)c1cn(-c2ccc(-c3ccc(CO)c(S(C)(=O)=O)c3)cc2)c(C(C)(C)c2ccccc2Cl)n1 | PB [13]: 90.2%; PB (Albumin): 96.1%
